Measurements from ChEMBL document CHEMBL1141083, “Development of human calcitonin gene-related peptide (CGRP) receptor antagonists. 1. Potent and selective small molecule CGRP antagonists. 1-[N2-[3,5-dibromo-N-[[4-(3,4-dihydro-2(1H)-oxoquinazolin-3-yl)-1-piperidinyl]carbonyl]-D-tyrosyl]-l-lysyl]-4-(4-pyridinyl)piperazine: the first CGRP antagonist …” (J Med Chem, 2005).

Columns and labels:
[1] = target: T1, Calcitonin gene-related peptide type 1 receptor (Homo sapiens, UniProt O60894+Q16602); assay: Affinity against human calcitonin gene related peptide receptor (1 uM) expressed in SK-N-MC cells using [125I]-CGRP as radioligand after 180 minutes of incubation at pH 7.40; assay type: cell-based
T1 sequence (Q16602 whole entry, one chain of several): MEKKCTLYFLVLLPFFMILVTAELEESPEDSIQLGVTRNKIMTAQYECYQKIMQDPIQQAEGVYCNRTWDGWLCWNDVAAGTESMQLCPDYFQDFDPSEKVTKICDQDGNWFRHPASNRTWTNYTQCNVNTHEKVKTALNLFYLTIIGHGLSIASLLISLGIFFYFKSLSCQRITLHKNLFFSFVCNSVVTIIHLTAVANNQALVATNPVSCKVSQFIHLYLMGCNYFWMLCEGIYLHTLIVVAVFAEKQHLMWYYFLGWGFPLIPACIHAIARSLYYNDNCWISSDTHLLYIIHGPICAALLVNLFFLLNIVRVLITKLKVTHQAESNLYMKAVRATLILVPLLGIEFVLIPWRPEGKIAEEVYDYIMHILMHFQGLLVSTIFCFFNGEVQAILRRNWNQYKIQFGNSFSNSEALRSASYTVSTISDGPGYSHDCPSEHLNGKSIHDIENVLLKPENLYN
Method in brief: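 SK-N-MC cell membranes, frozen at -80 °C in Tris/BSA/bacitracin buffer, then diluted 1:10 in assay buffer (50 mM Tris, 150 mM NaCl, 5 mM MgCl2, 1 mM EDTA, pH 7.40). Filtered, gamma counted, nonspecific binding with 1 μM human α-CGRP. IC50 by one-site nonlinear regression; at least three experiments in triplicate.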

[2] = target: T1, Calcitonin gene-related peptide type 1 receptor; assay: Antagonistic activity against calcitonin gene related peptide receptor determined by measuring the formation of cyclic AMP in SK-N-MC cells; assay type: functional, cell-based; conditions: read-out: pA2 (converted)
[3] = target: Calcitonin gene-related peptide type 1 receptor (Rattus norvegicus, UniProt Q63118); assay: Affinity against calcitonin gene related peptide receptor (1 uM) in rat spleen using [125I]CGRP as radioligand after 180 minutes of incubation at pH 7.40; assay type: tissue-based
Sequence of Calcitonin gene-related peptide type 1 receptor (Rattus norvegicus, UniProt Q63118) (Q63118 whole entry): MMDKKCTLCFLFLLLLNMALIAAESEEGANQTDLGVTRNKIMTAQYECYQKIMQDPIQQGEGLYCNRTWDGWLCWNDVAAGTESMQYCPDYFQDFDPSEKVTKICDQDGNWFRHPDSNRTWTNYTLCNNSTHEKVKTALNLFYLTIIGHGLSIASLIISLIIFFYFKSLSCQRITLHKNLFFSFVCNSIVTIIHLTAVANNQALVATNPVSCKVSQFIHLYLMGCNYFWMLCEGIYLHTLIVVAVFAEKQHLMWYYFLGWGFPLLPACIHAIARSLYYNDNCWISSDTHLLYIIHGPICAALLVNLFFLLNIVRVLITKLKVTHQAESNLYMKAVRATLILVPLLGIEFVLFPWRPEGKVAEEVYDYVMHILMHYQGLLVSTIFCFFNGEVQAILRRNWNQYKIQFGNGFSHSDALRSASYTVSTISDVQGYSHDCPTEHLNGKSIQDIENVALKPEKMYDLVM
Method in brief: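 Membrane homogenates of marmoset or rat spleen, diluted 1:10 in assay buffer (50 mM Tris, 150 mM NaCl, 5 mM MgCl2, 1 mM EDTA, pH 7.40). Incubated 180 min at ambient temperature with 50 pM 125I-CGRP and increasing test concentrations, then filtered on PEI-treated GF/B filters and gamma counted. Nonspecific binding defined with 1 μM human α-CGRP. IC50 from one-site nonlinear regression.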

**Q.** For `COc1ccccc1CCNC(=O)N[C@@H](Cc1cc(Br)c(O)c(Br)c1)C(=O)N[C@H](CCCCN)C(=O)NCCc1ccccc1`, which IC50 [1] is on record?
**A.** 13000 nM

**Q.** How did the IC50 [1] turn out when `NCCCC[C@@H](NC(=O)[C@H](Cc1cc(Br)c(N)c(Br)c1)NC(=O)CCCc1ccccc1)C(=O)N1CCNCC1` was run?
**A.** > 300000 nM

**Q.** Which IC50 [1] does the source give for `NCCCC[C@@H](NC(=O)[C@H](Cc1cc(Br)c(N)c(Br)c1)NC(=O)CCCc1ccccc1)C(=O)NCCc1ccccc1` here?
**A.** 40000 nM

**Q.** With `NCCCC[C@@H](NC(=O)[C@H](Cc1cc(Br)c(O)c(Br)c1)NC(=O)N1CCC(n2c(=O)oc3ccccc32)CC1)C(=O)N1CCN(c2ccncc2)CC1` as the compound, how does the IC50 [1] read?
**A.** 44 nM

**Q.** And the Kb [2]?
**A.** 10 nM

**Q.** Which IC50 [1] does the source give for `NCCCC[C@@H](NC(=O)[C@H](Cc1cc(Br)c(N)c(Br)c1)NC(=O)CCCc1ccccc1)C(=O)N1CCN(c2ccncc2)CC1` here?
**A.** 10300 nM

**Q.** `NCCCC[C@@H](NC(=O)[C@H](Cc1cc(Br)c(O)c(Br)c1)NC(=O)N1CCC(n2cc(-c3ccccc3)[nH]c2=O)CC1)C(=O)N1CCN(c2ccncc2)CC1` was tested. Which IC50 [1] did it give?
**A.** 0.05 nM

**Q.** Which IC50 [1] does the source give for `NCCCC[C@@H](NC(=O)[C@H](Cc1cc(Br)c(N)c(Br)c1)NC(=O)CCCc1ccccc1)C(=O)Nc1ccccc1` here?
**A.** 50000 nM

**Q.** With `NCCCC[C@@H](NC(=O)[C@H](Cc1cc(Br)c(O)c(Br)c1)NC(=O)CCCc1ccccc1)C(=O)NCCc1ccccc1` as the compound, how does the IC50 [1] read?
**A.** 17000 nM

**Q.** How did the IC50 [1] turn out when `NCCCC[C@@H](NC(=O)[C@@H](Cc1cc(Br)c(O)c(Br)c1)NC(=O)CCCc1ccccc1)C(=O)NCCc1ccccc1` was run?
**A.** > 300000 nM

**Q.** For `NCCCC[C@@H](NC(=O)[C@H](Cc1cc(Br)c(O)c(Br)c1)NC(=O)N1CCC(N2Cc3ccccc3NC2=O)CC1)C(=O)N1CCN(c2ccncc2)CC1`, which IC50 [3] is on record?
**A.** 6.4 nM

**Q.** Which results are given for `COc1cccc(CCNC(=O)N[C@@H](Cc2cc(Br)c(O)c(Br)c2)C(=O)N[C@H](CCCCN)C(=O)N2CCN(c3ccncc3)CC2)c1`?
**A.** IC50 [3]: 70500 nM; IC50 [1]: 200 nM; Kb [2]: 126 nM

**Q.** How did the IC50 [1] turn out when `NCCCC[C@@H](NC(=O)[C@H](Cc1cc(Br)c(N)c(Br)c1)NC(=O)CCc1ccccc1)C(=O)NCCc1ccccc1` was run?
**A.** 196000 nM

**Q.** What does the source list for `NCCCC[C@@H](NC(=O)[C@H](Cc1cc(Br)c(O)c(Br)c1)NC(=O)N1CCC(N(C(N)=O)c2ccccc2)CC1)C(=O)N1CCN(c2ccncc2)CC1`?
**A.** IC50 [1]: 4.7 nM; Kb [2]: 0.794 nM

**Q.** With `COc1ccccc1N1CCN(C(=O)N[C@@H](Cc2cc(Br)c(O)c(Br)c2)C(=O)N[C@H](CCCCN)C(=O)N2CCN(c3ccncc3)CC2)CC1` as the compound, how does the IC50 [1] read?
**A.** 226 nM

**Q.** How did the IC50 [3] turn out when `NCCCC[C@@H](NC(=O)[C@H](Cc1cc(Br)c(O)c(Br)c1)NC(=O)N1CCC(n2c(O)nc3ccccc32)CC1)C(=O)N1CCN(c2ccncc2)CC1` was run?
**A.** 56.7 nM

**Q.** And the IC50 [1]?
**A.** 0.2 nM

**Q.** And the Kb [2]?
**A.** 0.0794 nM

**Q.** How did the IC50 [1] turn out when `COc1ccccc1CCNC(=O)N[C@@H](Cc1cc(Br)c(O)c(Br)c1)C(=O)N[C@H](CCCCN)C(=O)N1CCN(c2ccncc2)CC1` was run?
**A.** 1000 nM

**Q.** `NCCCC[C@@H](NC(=O)[C@H](Cc1cc(Br)c(N)c(Br)c1)NC(=O)CCCc1ccccc1)C(=O)N1CCN(c2ccccc2)CC1` was tested. Which IC50 [1] did it give?
**A.** > 300000 nM

**Q.** How did the IC50 [1] turn out when `COc1ccccc1C1CCN(C(=O)N[C@@H](Cc2cc(Br)c(O)c(Br)c2)C(=O)N[C@H](CCCCN)C(=O)N2CCN(c3ccncc3)CC2)CC1` was run?
**A.** 250 nM

**Q.** `NCCCC[C@H](NC(=O)[C@H](Cc1cc(Br)c(O)c(Br)c1)NC(=O)CCCc1ccccc1)C(=O)NCCc1ccccc1` was tested. Which IC50 [1] did it give?
**A.** > 300000 nM

**Q.** How did the IC50 [1] turn out when `NCCCC[C@H](NC(=O)[C@@H](Cc1cc(Br)c(O)c(Br)c1)NC(=O)CCCc1ccccc1)C(=O)NCCc1ccccc1` was run?
**A.** > 300000 nM
